Results of several laboratories.
Lines come from different studies, so protocols differ.
Target: Mitogen-activated protein kinase 14 (MAPK14, Homo sapiens, UniProt Q16539)

`CC(C)(C)c1cc(C=C(C#N)C#N)cc(Br)c1O` has a remaining activity of 98.3% (enzyme activity, inhibitor; 0.5 µM).
`N#CC1(c2ccccn2)CCN(Cc2cc(C(=O)O)c(=O)n3ccccc23)CC1` gave a remaining binding of 100% (cell-free assay, competition with immobilised ligand; 1 µM).
`O=C(Nc1cccnn1)N1CCN([C@@H]2CCOc3cc(C(F)(F)F)ccc32)CC1` has an inhibition of -20% (enzyme activity, inhibitor; 20 µM).
`C#Cc1n[nH]c2c(-c3cn(C(C)c4ccccn4)c(=O)[nH]c3=O)cc(F)cc12` (stereo not shown) has an inhibition of -4.4% (enzyme activity, inhibitor; 1 µM).
`O=c1[nH]c2ccccc2n1C1CCN(Cc2ccc(-c3[nH]c4cc5ncnc5cc4nc3-c3ccccc3)cc2)CC1` has a remaining signal of 99.7% (cell-free assay; 0.5 µM).
The remaining binding of `Cc1nn(C)cc1-c1nc2c(N3CCN(Cc4ccc(Cl)cc4)CC3)c(Cl)cnc2[nH]1` is reported as 71% (binding, competition with immobilised ligand; 1 µM).
With `Cn1cncc1[C@@](O)(COc1ccc(C#N)cc1-c1ccc(OC(F)(F)F)cc1)c1ccc(C#N)cc1` the remaining binding was 100% (cell-free assay, competition with immobilised ligand; 1 µM).
`COc1cc(Cl)c(C(=O)N[C@@H](CN[C@H]2CC[C@@H](N)CC2)Cc2ccc(C#N)cc2)cc1-c1ccc(CN[C@H](C)c2ccc(C)cc2)o1` gave a remaining activity of 107% (enzyme activity, inhibitor; 1 µM).
The inhibition of `Cc1ncc(C)n2nc(/C=C/c3nc(N4CCCC4)cc(N4CCOCC4)n3)nc12` is reported as 0% (enzyme activity, inhibitor; 10 µM).
`COc1ncccc1-c1cnn2ccc(N3CCN(C(=O)OC(C)C)CC3)nc12` has a remaining binding of 94% (binding, competition with immobilised ligand; 1 µM).
